Screens deposited in PubChem BioAssay by Broad Institute.
Hits are enriched below; roughly 3.4% of the tested compounds scored in any of these assays.
E-selectin induc – induces E-selectin expression in human endothelial cells; 260,000 tested, 0.37% active; HUVEC E-selectin immunofluorescence imaging; normalized: neutral wells 0, TNF-alpha wells 100; activation, % at 7.58 µM; AID 686992; P16581;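 active = mean E-selectin-positive cell signal at least 10% of the positive control, reached in at least 60% of replicates, without over 20% cell loss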
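Test system: HUVEC | Signal: Immunofluorescence imaging | Read-out: Percent E-selectin-positive cells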
SIRT5 block – blocks human SIRT5 desuccinylation of peptide. Q9NXA8. Purified SirT5, succinyl-peptide AMC, trypsin-coupled fluorescence. AID 652115. 330,000 tested, 1.1% active. inhibition, % at 15 µM; in the data active = inhibition above about 15%
Target sequence (Q9NXA8 whole entry, looked up): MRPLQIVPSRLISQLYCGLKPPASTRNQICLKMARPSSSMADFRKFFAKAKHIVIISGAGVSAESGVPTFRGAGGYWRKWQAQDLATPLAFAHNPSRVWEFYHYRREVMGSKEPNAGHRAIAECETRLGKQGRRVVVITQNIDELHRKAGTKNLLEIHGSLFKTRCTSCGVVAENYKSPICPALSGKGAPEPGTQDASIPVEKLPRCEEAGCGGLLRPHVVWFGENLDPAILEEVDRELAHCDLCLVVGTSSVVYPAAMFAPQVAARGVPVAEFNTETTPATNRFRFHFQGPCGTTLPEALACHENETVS
S100A4 inh HTS – inhibitors of human S100A4 binding to myosin IIA peptide; P26447; S100A4/TAMRA-MyoIIA peptide fluorescence polarization; inhibition, % at 10.7 µM; 360,000 tested, 0.14% active; AID 652163;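 active = mean inhibition of at least 70% across replicates, with every replicate also reaching that level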
Target sequence (P26447 whole entry, looked up): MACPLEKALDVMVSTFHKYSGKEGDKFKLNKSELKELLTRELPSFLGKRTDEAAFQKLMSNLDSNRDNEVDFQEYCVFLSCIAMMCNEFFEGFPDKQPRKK
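Compound dosing: one dose per compound; test system: human S100A4 monomer with TAMRA-labelled myosin IIA peptide; probe or stimulus: TAMRA-labelled myosin IIA heavy-chain peptide probe, 5 nM; medium: HEPES buffer with Ca2+, pH 7.2; schedule: 5 min incubation before reading; benchmarks: neutral control DMSO, positive control TFP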
ERAP1 HTS inh – blocks human ERAP1 aminopeptidase activity; Q9NZ08; inhibition, % at 10.7 µM; AID 652197; recombinant ERAP1, Leu-AMC fluorescence, 60 min; 340,000 tested, 0.15% active;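 active = mean replicate inhibition of at least 30%, or all replicates individually reaching that 30% level; inactive = mean below 30% and not every replicate reaching it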;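 note: 0% = neutral control wells and 100% = L-leucinethiol positive control wells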
rRNA inh HTS – selective bacterial rRNA inhibition in E. coli. E. coli WT GFP vs humanized-ribosome RFP mutants, fluorescence, 24 h; active compounds read low; DMSO median 0, no signal -100. GFP signal change (wild-type ribosome), % (test concentration not listed). 350,000 tested, 1.6% active. AID 720706;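 active = significant combined selectivity score with lowered wild-type GFP, culture density cut under 30%, mutant RFP and density less affected; inactive = any of these conditions unmet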
AF4-AF9 inh – blocks AF4 peptide binding to human AF9. AlphaScreen, biotin-AF4 peptide binding to FLAG-AF9. inhibition, % at 10 µM. 350,000 tested, 0.47% active. P42568;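 active = every replicate reaching a set inhibition limit, whatever the replicate mean, cut at about 25% in these data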;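 note: 0% = plate neutral control median and 100% = total signal loss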
Numbers without * were called inactive; · = not tested or not shown; ! = a repeat was not active.

SMILES	E-selectin induc	SIRT5 block	S100A4 inh HTS	ERAP1 HTS inh	rRNA inh HTS	AF4-AF9 inh
CNC[C@@H]1OCCCC[C@H](C)Oc2ccc(NC(=O)Nc3ccc(F)cc3)cc2C(=O)N([C@H](C)CO)C[C@@H]1C	0	2	-4	1	6	5
Cc1ccc(C)c(N2CN(CCC3=CCCCC3)CNC2=S)c1	3	1	-11	8	-28*	9
CCC(=O)N1CC2(CN(C(=O)c3cccnc3)C2)c2c([nH]c3cc(OC)ccc23)[C@H]1CO	0	·	·	·	1	2
COc1ccc(CN(C)C[C@@H]2Oc3ccc(NC(=O)CCN4CCOCC4)cc3CC(=O)N([C@H](C)CO)C[C@H]2C)cc1	-3	·	48	-3	4	0
C[C@H]1CN([C@@H](C)CO)C(=O)c2cc(NC(=O)Nc3ccc(F)cc3)ccc2O[C@H]1CN(C)S(=O)(=O)c1cccs1	26*	11	-2	0	-2	-1
O=C(NC1CCCC1)N1CCCCN2[C@@H](CO)[C@H](c3ccc(-c4ccccc4)cc3)[C@@H]2C1	0	-3	2	1	-37	8
O=C1C=CC(=C(c2ccc(O)cc2)c2ccc(O)cc2)C=C1	·	5	5	4	-50*!	12
COc1ccc(CN(C)C[C@@H]2Oc3c(NC(=O)Nc4c(C)noc4C)cccc3C(=O)N([C@H](C)CO)C[C@H]2C)cc1	0	-3	16	2	-3	0
COc1cc(Cl)c(CC(=O)c2c[nH]c3ccccc23)cc1OC	0	-2	-2	-2	-1	3
Cc1cc2oc(C(=O)N(Cc3cccs3)C3CCS(=O)(=O)C3)cc(=O)c2cc1Cl (centres undefined)	·	2	-2	0	-21*	4
CCCN1CCCCC(NC(=O)c2c(F)cccc2F)C1=O (centres undefined)	0	·	107*	-5	14	·
C[C@H]1CN(C)C(=O)c2cccc(N(C)C)c2O[C@H]1CN(C)S(C)(=O)=O	·	·	·	·	0	·
O=C(O)c1ccc(-c2noc(-c3ccccc3Cl)n2)cc1	0	3	-2	-1	-16	-5
C[C@@H]1CN([C@@H](C)CO)C(=O)c2cc(/C=C/c3ccccc3)cnc2O[C@H]1CN(C)Cc1ccccc1F	0	2	34	1	-25	28*
C[C@H]1CN([C@@H](C)CO)C(=O)Cc2cc(NC(=O)CCCCCC(=O)Nc3ccccc3N)ccc2O[C@H]1CN(C)C(=O)Nc1cccc2ccccc12	-12	-3	-26	·	3	·
CN(C)c1ccc2c(c1)[C@H]1C[C@@H](CC(=O)NCc3ccc4c(c3)OCO4)O[C@@H](CO)[C@H]1O2	0	-1	-9	-1	0	0
O=C(N/N=C/c1sc(N2CCOCC2)nc1-c1ccccc1)c1ccc(O)cc1	·	1	-4	0	5	18
C[C@@H]1CN([C@@H](C)CO)C(=O)c2cc(NS(=O)(=O)c3ccccc3)ccc2O[C@H]1CN(C)Cc1ccc(Oc2ccccc2)cc1	1	·	·	·	6	2
CC1Cc2ccccc2N1C(=S)NC(=O)c1ccco1 (centres undefined)	0	1	5	2	-27*	-3
CC1=Nc2ccccc2N=C(NC(=O)CSC(=S)N2CCCCC2)C1c1ccccc1 (centres undefined)	0	-2	1	5	-21*	6
COc1ccc2c3c([nH]c2c1)[C@@H](CO)N(C(=O)Cc1ccccc1)CC31CN(C)C1	0	-3	-15	-1	4	-1
COc1ccccc1C#Cc1cnc2c(c1)C(=O)N([C@@H](C)CO)C[C@@H](C)[C@H](CN(C)C(C)=O)O2	0	0	-17	0	0	0
COCC(=O)NC[C@H]1N[C@H](CO)[C@H]1c1ccc(C2=CCCCC2)cc1	0	37*	3	-3	-1	9
C=CCNC(=S)N/N=C/c1ccc(C)cc1C	1	0	-1	0	-17*	3
O=C(NCc1nc2ccccc2[nH]1)C1=C[C@@H](c2ccc3c(c2)OCO3)C[C@@H](OCCCCO)O1	·	-1	5	2	·	-2
SMILES	E-selectin induc	SIRT5 block	S100A4 inh HTS	ERAP1 HTS inh	rRNA inh HTS	AF4-AF9 inh
C[C@@H]1CN([C@H](C)CO)C(=O)c2cc(NC(=O)C3CC3)ccc2O[C@H]1CN(C)C(=O)Nc1ccc(F)cc1	0	-1	-52	6	2	-1
COc1ccc2[nH]c(=O)c(CN(CC3CCCO3)S(=O)(=O)c3ccccc3)cc2c1 (centres undefined)	·	-9	-5	5	12	1
CC1(C)CC(=O)c2c(-c3cccnc3)n[nH]c2C1	·	15*	-7	-5	15	·
c1ccc(-c2c[n+]3c(n2-c2ccccc2)CCC3)cc1	0	1	-1	2	2	2
Cc1ccc(S(=O)(=O)N(C)C[C@H]2OCCCC[C@H](C)Oc3ccc(NC(=O)NC4CCCCC4)cc3C(=O)N([C@H](C)CO)C[C@@H]2C)cc1	0	3	2	4	0	-8
CCOc1ccc(-c2cc(N)n(S(=O)(=O)c3ccc(OC)c(OC)c3)n2)cc1	0	5	-3	4	7	44*
N#Cc1cccc(-c2ccc3c(c2)[C@H]2[C@H](CCN2S(=O)(=O)c2ccccc2F)[C@H](CO)N3)c1	0	0	-6	2	-27	-6
COc1ccc(CN2CCN(C(=O)c3cccc4ccccc34)CC2)c(OC)c1OC	·	15*	1	1	-5	-1
Cc1ccc(-c2nnc(COC(=O)c3ccco3)o2)cc1	0	0	4	-2	0	-8
CO[C@H]1CN(C)C(=O)c2ccc(NS(=O)(=O)c3ccc(-c4ccccc4)cc3)cc2OC[C@@H](C)NC[C@@H]1C	0	0	4	25	-1	0
COc1cc(/C=C(\C#N)C(=O)NC2CCCCC2C)ccc1OS(=O)(=O)c1ccc(C)cc1 (centres undefined)	1	·	·	·	·	·
CCC(=O)Nc1ccc2c(c1)C(=O)N(C)C[C@@H](OC)[C@H](C)CN(CC1CCCCC1)[C@@H](C)CO2	0	22*	-9	-4	-5	3
